# Reference: the RNAGym collection of RNA variant scans (doi:10.1101/gad.245936.114)
# Fewer inactive variants are shown than the library holds.
# B1: tRNA (parent)
# chain: CUCUCGGUAGCCAAGUUGGUUUAAGGCGCAAGACUUUAAUUUAUCACUACGAAAUCUUGAGAUCGGGCGUUCGACUCGCCCCCGGGAGAUUUUUUCCUCGAGCAA
# Variants of: B1
# Experiment: nonsense suppression (GFP-seq) (ratio to wild type); higher = more function; SUP4oc tRNA, yeast GFP reporter sort-seq
# Outline: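 Yeast carrying genome-integrated SUP4oc tRNA variants from a library with ~3% random mutations were grown in raffinose/galactose medium with 80 mg/L adenine. Each strain also carried a galactose-driven GFP ochre reporter and RFP. Cells were sorted into GFP/RFP bins, and each bin was Illumina-sequenced (phred ≥30). Nonsense suppression (GFPSEQ) is the bin median GFP/RFP, weighted by each variant's estimated cell share per bin, relative to wild-type SUP4oc; variants needed ≥100 reads and ≥30 cells.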
row,Variant,nonsense suppression
1,CUCUCGGUAGCCAAGUUGGCUUAAGGCGCAAGACUUUAAUUUAUCACUACGAAAUCUUGAGAUCGGGCGUUCGACUCGCCCCCGGCAGAUUUUUUCCUCGAGCAA [U20C G86C],≤ 0.026
2,CUCUCGGUAGCCAAGUUGGCUUAAGGCGCAAGACUUUAAUUUAUCACUACGAAAUCUUGAGAUCGGGCGUUCGACUCGCCCCCGGAAGAUUUUUUCCUCGAGCAA [U20C G86A],≤ 0.026
3,CUCUCGGUAGCCAAGUUGGCUUAAGGCGCAAGACUUUAAUUUAUCACUACGAAAUCCGGACAUCGGGCGUUCGACUCGCCCCCGGGAGAUUUUUUCCUCGAGCAA [U20C U57C U58G G61C],≤ 0.026
4,CUCUCGGUAGCCAAGUUGGCUCAAGGCGCAAGACUUUAAUUUAUCACUACGAAAUCUUGAGAUCGGGCGUUCGACUCGCCCCCGGGAGAUUUUUUCCUCGAGCAA [U20C U22C],0.814
5,CUCUCGGUAGCCAAGUUGGCUUAAGGCGCAAGACUUUAAUUUAUCACUACGAAAUCUUGAGAUCGGGCGUUCGACUCGCCCCCGGGAUAUUUUUUCCUCGAGCAA [U20C G88U],≤ 0.026
6,CUCUCGGUAGCCAAGUUGGCUUAAGGCGCAAGACUUUAAUUUAUCACUACGAAAUCUUGAGAUCGGGCGUUCGACUCGCCCCCGGGUGAUUUUUUCCUCGAGCAA [U20C A87U],0.0273
7,CUCUCGGUAGCCAAGUUGGCUUAAGGCGCAAGACUUUAAUUUAUCACUACGAAAUCUUGAGAUCGGGCGUUCGACUCGCCCCCGGGGGAUUUUUUCCUCGAGCAA [U20C A87G],0.213
8,CUCUCGGUAGCCAAGUUGGCUUAAGGCGCAAGACUUUAAUUUAUCACUACGAAGUCUUGAGAUCGGGCGUUCGACUCGCCCCCGGGAGAUUUUUUCCUCGAGCAA [U20C A54G],0.052
9,CUCUCGGUAGCCAAGUUGGCUUAAGGCGCAAGACUUUAAUUUAUCACUACGAAUUCUUGAGAUCGGGCGUUCGACUCGCCCCCGGGAGAUUUUUUCCUCGAGCAA [U20C A54U],0.62
10,CUCUCGGUAGCCAAGUUGGCUUAAGGCGCAAGACUUUAAUUUAUCACUACGAAAUCUUGAGAUCGGGCGUUCGACUCGCCCCCGAGAGAUUUUUUCCUCGAGCAA [U20C G85A],0.861
11,CUCUCGGUAGCCAAGUUGGAUUAAGGCGCAAGACUUUAAUUUAUCACUACGAAAUCUUGAGAUCGGGCGUACGACUCGCCCCCGGGAGAUUUUUUCCUCGAGCAA [U20A U71A],≤ 0.026
12,CUCUCGGUAGCCAAGUUGGGUUAAGGCGCAAGACUUUAAUUUAUCACUACGAAUUCUUGAGAUCGGGCGUUCGACUCGCCCCCGGGAGAUUUUUUCCUCGAGCAA [U20G A54U],1.04
13,CUCUCGGUAGCCAAGUUGGCUCAAGGCGCAAGACUUUAAUUUAUCACUACGAAUUCUUGAGAUCGGGCGUUCGACUCGCCCCCGGGAGAUUUUUUCCUCGAGCAA [U20C U22C A54U],0.412
14,CUCUCGGUAGCCAAGUUGGCUUAAGGCGCACGACUUUAAUUUAUCACUACGAAAUCUUGAGAUCGGGCGUUCGACUCGACCCCGCGAGAUUUUUUCCUCGAGCAA [U20C A31C C79A G85C],≤ 0.026
15,CUCUCGGUAGCCAAGUUGGCUUAAGGCGCGAGACUUUAAUUUAUCACUACGAAAUCUUGAGAUCGGGCGUUCGACUCGCCCCCGGGAGAUUUUUUCCUCGAGCAA [U20C A30G],0.129
16,CUCUCGGUAGCCAAGUUGGCUUAAGGCGCUAGACUUUAAUUUAUCACUACGAAAUCUUGAGAUCGGGCGUUCGACUCGCCCCCGGGAGAUUUUUUCCUCGAGCAA [U20C A30U],0.0386
17,CUCUCGGUAGCCAAGUUGGCUUAAGGCGCAAGACUUUAAUUUAUCACUACGAAAUCUUGAGAUCGGGCGUUCGAUUCGCCCCCGGGAGAUUUUUUCCUCGAGCAA [U20C C75U],0.843
18,CUCUCGGUAGCCAAGUUGGCUUAAGGCGCAAGACUUUAAUUUAUCACUACGAAAUCUUGAGAUCGGGCGUUCGACUCGCCCCGGGAAGAUUUUUUCCUCGAGCAA [U20C C83G G86A],≤ 0.026
19,CUCUCGGUAGCCAAGUUGGGUUUAGGCGCAAGACUUUAAUUUAUCACUACGAAAUCUUGAGAUCGGGCGUUCGACUCGCCCCCGGGAUAUUUUUUCCUCGAGCAA [U20G A23U G88U],≤ 0.026
20,CUCUCGGUAGCCAAGUUGGCUUACGGCGCAAGACUUUAAUUUAUCACUACGAAAUCUUGAGAUCGGGCGUUCGACUCGCCCCCGGGAGAUUUUUUCCUCGAGCAA [U20C A24C],0.249
21,CUCUCGGUAGCCAAGUUGGCUUAAGGGGCAAGACUUUAAUUUAUCACUACGAAAUCUUGAGAUCGGGCGUUCGACUCGCCCCCGGGAGAUUUUUUCCUCGAGCAA [U20C C27G],≤ 0.026
22,CUCUCGGUAGCCAAGUUGGGUUAAGGCGCAAGACUUUAAUUUAUCACUACGAAAUCUUGAGAUCGGGCGUUCGACUCGCCCCCGGGAGAUUUUUUCCUCGAGCAA [U20G],0.989
23,CUCUCGGUAGCCAAGUUGGCUUAAGGCGCAAGACUUUAAUUUAUCACUACGAAAUCUUGAGAUCGGGCGUUCGACUCGCCCCCGGGAGAUUUUUUCCUCGAGCAA [U20C],0.848
24,CUCUCGGUAGCCAAGUUGGCUUAAGGCGUAAGACUUUAAUUUAUCACUACGAAAUCUUGAGAUCGGGCGUUCGACUCGCCCCCGGGAGAUUUUUUCCUCGAGCAA [U20C C29U],0.0276
25,CUCUCGGUAGCCAAGUUGGCUUAAGGCACAAGACUUUAAUUUAUCACUACGAAAUCGUGAGAUCGGGCGUUCGACUAGCCCCCGGGAGAUUUUUUCCUCGAGCAA [U20C G28A U57G C77A],0.813
26,CUCUCGGUAGCCAAGUUGGCUUAAGGCGCAUGACUUUAAUUUAUCACUACGAAAUCUUGAGAUCGGGCGUUCGACUCGCCCCCGGGAGAUUUUUUCCUCGAGCAA [U20C A31U],0.0722
27,CUCUCGGUAGCCAAGUUGGCUUAAGGCGCAGGACUUUAAUUUAUCACUACGAAAUCUUGAGAUCGGGCGUUCGACUCGCCCCCGGGAGAUUUUUUCCUCGAGCAA [U20C A31G],0.0336

row,Variant,nonsense suppression
1,CUCUCGGUAGCCAAGUUGGCUUAAGGCGCAAGACUUUAAUUUAUCACUACGAAAUCUUGAGAUCGGGCGUUCGACUUGCCCCCGGGAGAUUUUUUCCUCGAGCAA [U20C C77U],0.0349
2,CUCUCGGUAGCCAAGUUGGGUUAAGGCGCAAGACUUUAAUUUAUCACUACGAAAUCUUGUGAUCGGGCGUUCGACUCGCCCCCGGGAGAUUUUUUCCUCGAGCAA [U20G A60U],1.12
3,CUCUCGGUAGCCAAGUUGGGUUAAGGCGCAAGACUUUAAUUUAUCACUACGAAAUCUUGGGAUCGGGCGUUCGACUCGCCCCCGGGAGAUUUUUUCCUCGAGCAA [U20G A60G],0.477
4,CUCUCGGUAGCCAAGUUGGCUUAAGGCGCAAGACUUUAAUUUAUCACUACGAAAUCUUGAGAUCGGGCGUUCGACUCUCCCCCGGGAGAUUUUUUCCUCGAGCAA [U20C G78U],0.0456
5,CUCUCGGUAGCCAAGUUGGCUUAAGGCACAAGACUUUAAUUUAUCACUACGAAAUCUUGAGAUCGGGCGUUCGACUCGCCCCCGGGAGAUUUUUUCCUCGAGCAA [U20C G28A],0.192
6,CUCUCGGUAGCCAAGUUGGCUUAAGGCGCAAGACUUUAAUUUAUCACUACGAAAUCUUGGGAUCGGGCGUUCGACUCGCCCCCGGGAGAUUUUUUCCUCGAGCAA [U20C A60G],0.0437
7,CUCUCGGUAGCCAAGUUGGGUUAAGGCGCAAGUCUUUAAUUUAUCACUACGAAAUCUUGAGAUCGGGCGUUCGACUCGCCCCCGGGAGAUUUUUUCCUCGAGCAA [U20G A33U],0.0902
8,CUCUCGGUAGCCAAGUUGGGUUAAGGCGCAAGGCUUUAAUUUAUCACUACGAAAUCUUGAGAUCGGGCGUUCGACUCGCCCCCGGGAGAUUUUUUCCUCGAGCAA [U20G A33G],0.18
9,CUCUCGGUAGCCAAGUUGGCUUAAGGCGCAAGACUUUAAUUUAUCACUACGAAAUCUUGAGAGCGGGCGUUCGACUCGCCCCCGGGAGAUUUUUUCCUCGAGCAA [U20C U63G],0.0493
10,CUCUCGGUAGCCAAGUUGGCUUAAGGCGCAAGACUUUAAUUUAUCACUACGAAAUCUUGAAAUCGGGCGUUCGACUCGCCCCCGGGAGAUUUUUUCCUCGAGCAA [U20C G61A],0.212
11,CUCUCGGUAGCCAAGUUGGCUUAAGGCGCAAGACUUUAAUUUAUCACUACGAAAUCUUAAGAUCGGGCGUUCGACUCGCCCCCGGGAGAUUUUUUCCUCGAGCAA [U20C G59A],0.0894
12,CUCUCGGUAGCCAAGUUGGCUUAAGGCGCAAGACUUUAAUUUAUCACUACGAAAUCUUGAGAUCGGGCGUUCGACCCGCCCCCGGGAGAUUUUUUCCUCGAGCAA [U20C U76C],0.228
13,CUCUCGGUAGCCAAGUUGGCCUAAGGCGCAAGACUUUAAUUUAUCACUACGAAAUCUUGAGAUCGGGCGUUCGACUCGCCCCCGGGAGAUUUUUUCCUCGAGCAA [U20C U21C],1.15
14,CUCUCGGUAGCCAAGUUGGCAUAAGGCGCAAGACUUUAAUUUAUCACUACGAAAUCUUGAGAUCGGGCGUUCGACUCGCCCCCGGGAGAUUUUUUCCUCGAGCAA [U20C U21A],0.188
15,CUCUCGGUAGCCAAGUUGGCUUAAGGCGCAAGACUUUAAUUUAUCACUACGAAAUCUUGAGAUCGGGCGUUCGACUCGUCCCCUGGAGAUUUUUUCCUCGAGCAA [U20C C79U G84U],≤ 0.026
16,CUCUCGGUAGCCAAGUUGGCUUAAGGCGCAAGACUUUAAUUUAUCACUACGAAAUCUUGAGAUCGGGCGUUCGACUCGCUCCCGGGAGAUUUUUUCCUCGAGCAA [U20C C80U],0.036
17,CUCUCGGUAGCCAAGUUGGCUUAAGGCGCAAGACUUUAAUUUAUCACUACGAAAUCUUGAGAUCGGGCGUUCGACUCGCCCCCGGGAGUUUUUUUCCUCGAGCAA [U20C A89U],0.0684
18,CUCUCGGUAGCCAAGUUGGGUUAAGGCGUAAGACUUUAAUUUAUCACUACGAAAUCUUGAGAUCGGGCGUUCGACUCGCCCCCGGGAGAUUUUUUCCUCGAGCAA [U20G C29U],1.12
19,CUCUCGGUAGCCAAGUUGGCUUAAGGCGCAAGACUUUAAUUUAUCACUACGAAAUCUUGAGAUUGGGCGUUCGACUCGCCCCCGGGAGAUUUUUUCCUCGAGCAA [U20C C64U],0.0503
20,CUCUCGGUAGCCAAGUUGGCUUAAGGCGCAAGACUUUAAUUUAUCACUACGAAACCUUGAGAUCGGGCGUUCGACUCGCCCCCGGGAGAUUUUUUCCUCGAGCAA [U20C U55C],0.0996
21,CUCUCGGUAGCCAAGUUGGAUUAAGGCGCAAGACUUUAAUUUAUCACUACGAAAUCUUGAGACCGGGCGUUCGACUCGCCCCCGGGAGAUUUUUUCCUCGAGCAA [U20A U63C],0.191
22,CUCUCGGUAGCCAAGUUGGAUUAAGGCGCAAGACUUUAAUUUAUCACUACGAAAUCUUGAGAGCGGGCGUUCGACUCGCCCCCGGGAGAUUUUUUCCUCGAGCAA [U20A U63G],0.106
23,CUCUCGGUAGCCAAGUUGGCUUAAGGCGCAAGACUUUAAUUUAUCACUACGAAAUGUUGAGAUCGGGCGUUCGACUCGCCCCCGGGAGAUUUUUUCCUCGAGCAA [U20C C56G],≤ 0.026
24,CUCUCGGUAGCCAAGUUGGCUUAAGGCGCAAGACCUUAAUUUAUCACUACGAAAUCUUGAGAUCGGGCGUUCGACUCGCCCCCGGGAGAUUUUUUCCUCGAGCAA [U20C U35C],0.0559
25,CUCUCGGUAGCCAAGUUGGGUUAAGGCGCUAGACUUUAAUUUAUCACUACGAAAUCUUGAGAUCGGGCGUUCGACUCGCCCCCGGGAGAUUUUUUCCUCGAGCAA [U20G A30U],0.444
26,CUCUCGGUAGCCAAGUUGGAUUAAGGCGCAAGACUUUAAUUUAUCACUACGAAAUCUUGAGAUCGGGCGUUCGACCCGCCCCCGGGAGAUUUUUUCCUCGAGCAA [U20A U76C],0.719
27,CUCUCGGUAGCCAAGUUGGCUUAAGGCGCAAGACUUUAAUUUAUCACUACGAAAUCUUGAGAUCGGGCGUUGGACUCGCCCCCGGGAGAUUUUUUCCUCGAGCAA [U20C C72G],0.063
